pIC50: −log10 of the molar value. Converted amounts (≈) assume the structure as drawn.
Key:
[1] = Solubility of the compound in aqueous buffer at pH 6.8 by HPLC analysis; format: physicochemical
Outline: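 Small volumes of compound DMSO solution were added to aqueous buffer at pH 6.8 and incubated. Precipitate was removed by filtration, and the filtrate concentration was measured by HPLC.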

[2] = molecular target: T1, Fatty-acid amide hydrolase 1 (Rattus norvegicus, UniProt P97612); experiment: Apparent inhibition of rat FAAH using AMCAA as substrate after 30 mins by fluorescence assay
T1 sequence (P97612 whole entry): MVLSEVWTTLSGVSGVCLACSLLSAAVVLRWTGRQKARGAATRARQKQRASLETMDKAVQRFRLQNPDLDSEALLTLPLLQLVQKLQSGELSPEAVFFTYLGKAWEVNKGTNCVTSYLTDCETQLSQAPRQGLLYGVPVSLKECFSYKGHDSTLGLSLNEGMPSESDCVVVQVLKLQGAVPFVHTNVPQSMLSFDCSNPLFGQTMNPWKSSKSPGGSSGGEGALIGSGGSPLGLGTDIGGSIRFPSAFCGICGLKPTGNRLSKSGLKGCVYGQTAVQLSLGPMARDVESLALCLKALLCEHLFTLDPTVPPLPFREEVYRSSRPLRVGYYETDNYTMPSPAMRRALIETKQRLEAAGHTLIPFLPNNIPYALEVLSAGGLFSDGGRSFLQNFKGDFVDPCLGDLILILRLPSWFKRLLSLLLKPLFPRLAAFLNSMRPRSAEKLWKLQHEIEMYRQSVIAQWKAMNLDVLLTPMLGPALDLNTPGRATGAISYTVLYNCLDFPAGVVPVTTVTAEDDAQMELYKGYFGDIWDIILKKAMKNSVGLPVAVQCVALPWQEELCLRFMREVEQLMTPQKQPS
Outline: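 Rat FAAH enzyme fraction (125–250 ng final) was reacted with AMCAA substrate across a range of compound concentrations at 37 °C. Buffer: 125 mM Tris-HCl pH 9.0, 1 mM EDTA, 0.4 mM HEPES, 0.2% glycerol, 0.02% Triton X-100, 0.3% fatty acid free BSA. Fluorescence read at ex 355/em 460 nm, scaled to solvent (100%) and zero-time (0%). IC50 determined at a 30 min reaction.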

[3] = molecular target: T2, Fatty-acid amide hydrolase 1 (Homo sapiens, UniProt O00519); experiment: Apparent inhibition of human FAAH expressed in CHOK1 cells using AMCAA as substrate after 30 mins by fluorescence assay; format: cell-based, CHO-K1
T2 sequence (O00519 whole entry): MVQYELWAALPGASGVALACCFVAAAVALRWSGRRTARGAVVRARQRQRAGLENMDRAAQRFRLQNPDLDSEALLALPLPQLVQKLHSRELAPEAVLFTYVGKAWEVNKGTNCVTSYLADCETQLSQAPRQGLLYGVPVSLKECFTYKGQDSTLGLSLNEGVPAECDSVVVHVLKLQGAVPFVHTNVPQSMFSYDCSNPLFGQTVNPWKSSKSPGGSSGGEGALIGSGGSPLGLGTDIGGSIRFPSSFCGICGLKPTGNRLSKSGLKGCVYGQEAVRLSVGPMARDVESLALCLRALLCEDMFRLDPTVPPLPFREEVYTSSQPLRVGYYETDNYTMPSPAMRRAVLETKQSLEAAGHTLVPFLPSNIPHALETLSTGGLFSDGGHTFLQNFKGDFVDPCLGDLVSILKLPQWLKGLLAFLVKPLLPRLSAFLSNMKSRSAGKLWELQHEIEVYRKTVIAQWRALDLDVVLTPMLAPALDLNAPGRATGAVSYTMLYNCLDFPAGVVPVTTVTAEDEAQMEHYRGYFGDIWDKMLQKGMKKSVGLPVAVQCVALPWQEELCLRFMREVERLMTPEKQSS
Outline: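 Enzyme source: CHO-K1 cells stably expressing human FAAH cloned from a human brain library, grown in Ham's F-12 with 10% FBS and 800 µg/mL G418, then homogenized in 10 mM Tris, 1 mM EDTA, 10 mM MgCl2. Fraction (125–250 ng final) was incubated with AMCAA at 37 °C in Tris-HCl pH 9.0 buffer with BSA. Fluorescence read at ex 355/em 460 nm; solvent = 100%, zero-time count = 0%. IC50 from a 30 min reaction.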

[4] = system: Brain; experiment: AUC in rat brain at 3 mg/kg, po by LC/MS/MS analysis; format: ADME, organism-based; parameters: dose 3 mg/kg, route oral; conditions: in vivo
Outline: (§1)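 Rats given single oral doses of 0.03, 0.3 or 3 mg/kg as a suspension in 0.5% methylcellulose. Brain drug levels were measured by LC/MS/MS over time, and AUC is reported in ng h/g. Each value is the mean of n = 3.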

[5] = system: Brain; experiment: AUC in rat brain at 0.03 mg/kg, po by LC/MS/MS analysis; format: ADME, organism-based; parameters: dose 0.03 mg/kg, route oral; conditions: in vivo; outline: as §1
[6] = system: Brain; experiment: AUC in rat brain at 0.3 mg/kg, po by LC/MS/MS analysis; format: ADME, organism-based; parameters: dose 0.3 mg/kg, route oral; conditions: in vivo; outline: as §1
[7] = system: Mus musculus; experiment: Analgesic activity in ICR mouse assessed as inhibition of acetic acid-induced writhing at 10 mg/kg, po pretreated for 60 mins followed by acetic acid-challenge measured for 20 mins relative to control; format: functional
Outline: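 Mice received compound po at 10 mg/kg as a suspension in 0.5% methylcellulose (10 mL/kg). After 60 min, 0.6% (v/v) acetic acid (10 mL/kg) was given ip. Each mouse was then placed alone in an observation chamber. Treated mice were compared with vehicle-treated mice by Student's t-test.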

[8] = molecular target: T3, Fatty-acid amide hydrolase 1 (Homo sapiens) (UniProt O00519); experiment: Irreversible inhibition of FAAH (unknown origin) using AMCAA as substrate at 10 nM by fluorescence assay; conditions: TDE = time-dependent effect
T3 sequence (whole entry): T2 sequence (O00519 whole entry)

[9] = system: Rattus norvegicus; experiment: Analgesic activity in po dosed Sprague-Dawley rat sciatic nerve injury-induced neuropathic pain model assessed as attenuation of tactile allodynia administered for 7 days measured 2 hrs after treatment; format: functional, organism-based; conditions: in the assay text read “administered 7 days after nerve injury” for “administered for 7 days”
Outline: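 Seven-week-old male Sprague Dawley rats under pentobarbital had the right common peroneal nerve tightly ligated with 4-0 silk and transected distally; in sham rats the nerve was exposed only. Seven days later, rats got an oral dose of 1, 3 or 10 mg/kg or 0.5% methylcellulose vehicle. Ipsilateral tactile allodynia was scored blinded with von Frey filaments 2 h post-dose. Mean and SE, 8 rats.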

[10] = system: Rattus norvegicus; experiment: Analgesic activity in po dosed Sprague-Dawley rat complete Freund's adjuvant-induced inflammatory pain model assessed as attenuation of tactile allodynia administered for 5 days measured 4 hrs after treatment; format: functional, organism-based; conditions: in the assay text read “administered 5 days after CFA injection” for “administered for 5 days”
Outline: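 Six-week-old male Sprague Dawley rats received 150 µL CFA into the plantar surface of the right hind paw; sham rats got liquid paraffin instead. Five days after injection, a single oral dose of 1, 3 or 10 mg/kg was given, with 0.5% methylcellulose as vehicle. Ipsilateral tactile allodynia was scored blinded with von Frey filaments 4 h post-dose. Mean and SE, 8–10 rats.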

[11] = Ratio of drug level in brain to plasma in rat at 3 mg/kg, po; format: ADME, organism-based; parameters: dose 3 mg/kg, route oral; conditions: read-out: BPR
Outline: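 Rats were dosed orally at 0.03, 0.3 or 3 mg/kg as a suspension in 0.5% methylcellulose. Compound levels in plasma and brain were quantified by LC/MS/MS. Cmax, Tmax and AUC are means of n = 3.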

Row | Compound | solubility [1] | pIC50 [2] | pIC50 [3] | inhibition in vivo at 10 mg/kg [7] | also measured
1 | CCCCC/C=C\C/C=C\C/C=C\C/C=C\CCCC(=O)NCCO [ANANDAMIDE] | – | – | – | – | AUC [4]: 311.6 ng·h/g; AUC [5]: 64.3 ng·h/g; AUC [6]: 232.9 ng·h/g
2 | O=C(Nc1cccnn1)N1CCN(c2cc(-c3ccc(F)cc3F)ccn2)CC1 | – | 8.37 | 8.66 | – | –
3 | O=C(Nc1cccnn1)N1CCN(c2cc(-c3ccc(F)cc3F)ncn2)CC1 | – | 8.77 | 8.82 | – | –
4 | O=C(Nc1cccnn1)N1CCN(c2nccc(-c3ccc(F)cc3F)n2)CC1 | 0.85 µg/mL (≈ 2.14 µM) | 9.37 | 8.96 | – | –
5 | O=C(Nc1cccnn1)N1CCN(c2nccc(-c3cccc(F)c3F)n2)CC1 | 0.16 µg/mL (≈ 0.403 µM) | 8.92 | 10.14 | 18.9% | –
6 | O=C(Nc1cccnn1)N1CCN(c2cncc(-c3ccc(F)cc3F)c2)CC1 | – | 7.13 | 6.85 | – | –
7 | O=C(Nc1cccnn1)N1CCN(c2nccc(-c3ccc(F)c(F)c3)n2)CC1 | 3.1 µg/mL (≈ 7.8 µM) | 9.55 | 9.14 | 34.7% | AUC [4]: 15955 ng·h/g; AUC [5]: 0 ng·h/g; inhibition [8]: tde; Activity [9]: Dose-dependent effect; Activity [10]: Dose-dependent effect; AUC [6]: 898 ng·h/g; Kp [11]: 2
8 | O=C(Nc1cccnn1)N1CCN(c2cccc(-c3ccc(F)cc3F)n2)CC1 | – | 7.89 | 7.44 | – | –

Now from value to molecule, other results behind:

Row | solubility [1] | pIC50 [2] | pIC50 [3] | Compound | inhibition in vivo at 10 mg/kg [7] | also measured
9 | 52 µg/mL (≈ 131 µM) | 7.47 | 7.64 | O=C(Nc1cccnn1)N1CCN(c2ccnc(-c3ccc(F)cc3F)n2)CC1 | – | –
10 | – | 7.92 | 7.55 | O=C(Nc1cccnn1)N1CCN(c2ccnc(-c3ccc(F)cc3F)c2)CC1 | – | –
11 | 0.1 µg/mL (≈ 0.252 µM) | 9.47 | 10.10 | O=C(Nc1cccnn1)N1CCN(c2nccc(-c3cc(F)cc(F)c3)n2)CC1 | 0.9% | –
12 | < 0.06 µg/mL | 9.77 | 10.60 | O=C(Nc1cccnn1)N1CCN(c2nccc(-c3cc(F)ccc3F)n2)CC1 | 2.2% | –

Source: ChEMBL document CHEMBL3112484, “Design, synthesis, and biological evaluation of a series of piperazine ureas as fatty acid amide hydrolase inhibitors” (Bioorg Med Chem, 2014)
